Activity calls are given as the source filed them.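 Rule for the calls, unless noted: active = viability at or below 10% of carrier control in both of two separate runs; inconclusive = viability at or below 10% in only one of the two runs; inactive = the rest.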
How the values were obtained:
[1] = reduced viability of SK-BR-3 breast cancer cells – cell-based, 24 h, human, pilot screen (AID 572); details: SK-BR-3 viability, CellTiter-Glo luminescence, at 10 µM, stronger effect = lower value;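 note: compound exposure lasted between 18 and 24 h rather than exactly 24 h; 100% = carrier-treated control wells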
[2] = HUVEC growth inhibition – cell-based, human, primary screen (AID 575;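 active = viability at or below 30% in both replicate assays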;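 note: 100% = median of untreated cell wells with 0.1% DMSO on each plate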); details: HUVEC proliferation, CellTiter-Glo luminescence, 72 h; at 10 µM; stronger effect = lower value
Outline: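 Test system: HUVEC primary cells. Quantity: 1250 endothelial cells in each well. Dosing: single-point 10 µM, DMSO 0.1% final. Incubation: 72 h treatment at 37 °C. Measured by: CTG luminescence. Control set: DMSO cell controls and MePR drug controls. Plate: collagen-coated 384-well format.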

[3] = H69AR cell proliferation blockers – human, duplicate replicates, primary screen (AID 580;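 active = viability at or under a set limit in both replicates, limit being median viability minus 3 SD, cut at about 48% in these data, passing the limit was not always enough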;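 note: 100% = mean luminescence of untreated wells and 0% = no signal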); details: H69AR lung tumor cells viability, ATP luminescence, 72 h; at 10 µM; stronger effect = lower value
[4] = MRP1 drug-resistance reversers in H69AR cells – cell-based, doxorubicin co-treatment, pilot screen (AID 601;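 active = viability loss from added drug above about 55%, and viability with drug at most 40%, in both replicates, limit read from the data, passing the limit was not always enough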); details: CellTiter-Glo, 72 h, at 10 µM; for differential viability (reversal): stronger effect = higher value
[5] = yeast transport mutant growth inhibition pilot in 384-well plates, post-Golgi transport modulator project (AID 636; in the data active = inhibition above about 31%); details: absorbance 615 nm, about 18 h, stronger effect = higher value
[6] = growth suppression of yeast trafficking mutant, preliminary HTS, modulators of trafficking downstream of Golgi apparatus project, 1536-format plate, OD 615 nm (AID 637; in the data active = inhibition above about 30%); details: yeast transport mutant growth, absorbance 615 nm, 18 h; stronger effect = higher value
[7] = H69AR cells + 2 uM doxorubicin, measured here: viability with 2 uM doxorubicin, stronger effect = lower value
[8] = H69AR cells, compound alone cytotoxicity

Compound	viability [1]	viability [2]	viability [3]	differential viability (reversal) ([4]; H69AR cells + 2 uM doxorubicin)	viability [4, 7] [%]	viability [4, 8] [%]	inhibition [5]	inhibition [6]
CC(C)CN(C(=O)c1ccc(=O)n(C)n1)c1nc2ccccc2s1	94% (inactive)	107% (inactive)	90.2% (inactive)	4.96% (inactive)	85.2	90.2	-1.08% (inactive)	1.09% (inactive)
COC(=O)CSc1nnc(-c2ccc(OC)cc2OC)o1	77% (inactive)	93.1% (inactive)	109% (inactive)	16.5% (inactive)	92.8	109	-2.67% (inactive)	-5.64% (inactive)
CCCc1cc(N2CCCC2)n2nc(C)c(-c3ccccc3)c2n1	64% (inactive)	94.7% (inactive)	76.6% (inactive)	-3.64% (inactive)	80.2	76.6	-4.93% (inactive)	5.27% (inactive)
Cc1occc1C(=O)Nc1ccc(S(=O)(=O)N2CCN(C)CC2)cc1	71% (inactive)	89.2% (inactive)	90.4% (inactive)	5.85% (inactive)	84.5	90.4	-3.01% (inactive)	1.82% (inactive)
COc1ccc(CCN2CC(O)=C(c3nc4ccccc4c(=O)[nH]3)C2=N)cc1OC	105% (inactive)	85.6% (inactive)	80.8% (inactive)	-4.8% (inactive)	85.6	80.8	-1.95% (inactive)	1.8% (inactive)
CCOC(=O)CSc1nnc(-c2ccc(NS(=O)(=O)c3ccc(C)cc3)cc2)o1	87% (inactive)	56% (inactive)	91.5% (inactive)	5.14% (inactive)	86.4	91.5	-4.29% (inactive)	-5.67% (inactive)
O=C(COC(=O)c1cc(S(=O)(=O)N2CCOCC2)cs1)c1ccccc1	115% (inactive)	93.3% (inactive)	99.9% (inactive)	16.3% (inactive)	83.5	99.9	-3.64% (inactive)	-1.97% (inactive)
O=C(NC(C(=O)c1ccccc1)N1CCOCC1)c1cccs1 (stereo unspecified)	87% (inactive)	100% (inactive)	96% (inactive)	15% (inactive)	81	96	-1.22% (inactive)	-4.36% (inactive)
CC(=O)OC(C(=O)NC1CCCCC1)c1ccncc1 (stereo unspecified)	88% (inactive)	98% (inactive)	109% (inactive)	21.3% (inactive)	87.7	109	-0.14% (inactive)	-0.48% (inactive)
CCCN(CCC)S(=O)(=O)c1ccc(C(=O)O)cc1	99% (inactive)	96.2% (inactive)	97.2% (inactive)	10.1% (inactive)	87.1	97.2	-0.52% (inactive)	-1.5% (inactive)
CN(C)c1ccc(C=NCC2(O)CCOC(C)(C)C2)cc1 (stereo unspecified)	91% (inactive)	91.8% (inactive)	89.2% (inactive)	0.32% (inactive)	88.9	89.2	-7.67% (inactive)	3.27% (inactive)
O=C(NCC(F)(F)F)Nc1cccnc1	82% (inactive)	92.8% (inactive)	99.6% (inactive)	6% (inactive)	93.6	99.6	-4.19% (inactive)	-4% (inactive)

Source: PubChem BioAssay
